In ChEMBL document CHEMBL1921740, “Pyrrolamide DNA gyrase inhibitors: optimization of antibacterial activity and efficacy” (Bioorg Med Chem Lett, 2011):
In brackets after ≈: the same amount, converted by molar mass.

Experiments:
Staphylococcus aureus [1] = experiment: Antibacterial activity against methicillin-resistant, quinolone-resistant Staphylococcus aureus ARC517; assay type: functional
Haemophilus influenzae = experiment: Antibacterial activity against Haemophilus influenzae ARC446; assay type: functional
Escherichia coli [2] = experiment: Antibacterial activity against Escherichia coli ARC523; assay type: functional
DNA gyrase subunit B = DNA gyrase subunit B (Staphylococcus aureus, UniProt P0A0K8); experiment: Inhibition of ATPase activity of recombinant Staphylococcus aureus DNA gyrase B hybrid tetramer enzyme reconstituted from Escherichia coli GyrA by ammonium molybdate/malachite green phosphate assay
Summary of the method: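 GyrB ATPase activity of a hybrid tetramer reconstituted in vitro from recombinant S. aureus protein. Released phosphate detected with ammonium molybdate/malachite green. Test compound assayed across a range of concentrations.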

Enterococcus faecium = experiment: Antibacterial activity against Enterococcus faecium ARC073; assay type: functional
Staphylococcus aureus [3] = experiment: Antibacterial activity against Staphylococcus aureus ARC516; assay type: functional
Escherichia coli [4] = experiment: Antibacterial activity against TolC-deficient Escherichia coli ARC524; assay type: functional
Streptococcus pneumoniae [5] = experiment: Antibacterial activity against Streptococcus pneumoniae ARC548; assay type: functional
Moraxella catarrhalis = experiment: Antibacterial activity against Moraxella catarrhalis ARC445; assay type: functional
Streptococcus pneumoniae [6] = experiment: Antibacterial activity against Streptococcus pneumoniae ARC548 infected in po dosed CD1 mouse lung infection pneumonia model assessed as reduction in viable bacterial counts administered 18 hrs after post infection measured after 24 hrs; assay type: functional
Summary of the method: (§1)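 Mice infected in the lung with S. pneumoniae received oral doses of drug or vehicle starting 18 h post-infection, at 40, 60 or 80 mg/kg, with a pre-treatment control group. Lungs were taken 24 h after treatment began, and homogenates were serially diluted and plated for viable counts. Results are reported as group mean log CFU/lung ± standard error.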

Streptococcus pneumoniae [7] = experiment: Antibacterial activity against Streptococcus pneumoniae ARC548 infected in po dosed CD1 mouse lung infection pneumonia model assessed as dose required to maximum effect on reduction of viable bacterial counts administered 18 hrs after post infection measured after 24 hrs; assay type: functional; summary of the method: as §1
[8] = Staphylococcus aureus, ARC517, read-out: MIC
[9] = Haemophilus influenzae, ARC446, read-out: MIC
[10] = Enterococcus faecium, ARC073, read-out: MIC
[11] = Staphylococcus aureus, ARC516, read-out: MIC
[12] = Escherichia coli, ARC524, read-out: MIC
[13] = Streptococcus pneumoniae, ARC548, read-out: MIC
[14] = Moraxella catarrhalis, ARC445, read-out: MIC

DNA gyrase subunit B, sequence (P0A0K8 whole entry): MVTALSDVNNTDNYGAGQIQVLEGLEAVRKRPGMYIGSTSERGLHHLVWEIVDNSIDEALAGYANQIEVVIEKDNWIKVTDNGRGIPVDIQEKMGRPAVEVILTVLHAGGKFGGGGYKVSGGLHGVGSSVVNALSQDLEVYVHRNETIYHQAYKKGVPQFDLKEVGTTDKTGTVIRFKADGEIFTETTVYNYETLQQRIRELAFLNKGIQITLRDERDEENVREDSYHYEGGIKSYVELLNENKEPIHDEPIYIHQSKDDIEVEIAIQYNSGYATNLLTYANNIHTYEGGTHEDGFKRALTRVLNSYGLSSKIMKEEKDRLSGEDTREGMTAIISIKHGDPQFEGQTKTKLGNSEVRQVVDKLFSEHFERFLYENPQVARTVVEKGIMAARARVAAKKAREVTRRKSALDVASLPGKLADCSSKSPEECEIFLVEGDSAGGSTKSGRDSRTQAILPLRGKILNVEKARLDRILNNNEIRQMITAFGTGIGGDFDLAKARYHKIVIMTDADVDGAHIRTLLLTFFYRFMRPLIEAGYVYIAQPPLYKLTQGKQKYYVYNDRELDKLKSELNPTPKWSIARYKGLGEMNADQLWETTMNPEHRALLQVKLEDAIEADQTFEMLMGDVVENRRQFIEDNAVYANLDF

Structure (SMILES)	MIC (Staphylococcus aureus [1]; [8])	MIC (Haemophilus influenzae; [9])	MIC (Escherichia coli [2])	IC50 (DNA gyrase subunit B)	MIC (Enterococcus faecium; [10])	MIC (Staphylococcus aureus [3]; [11])	MIC (Escherichia coli [4]; [12])	MIC (Streptococcus pneumoniae [5]; [13])	MIC (Moraxella catarrhalis; [14])	Activity (Streptococcus pneumoniae [6])	ED50 (Streptococcus pneumoniae [6])	Activity (Streptococcus pneumoniae [7])	MIC (Staphylococcus aureus [1])	MIC (Haemophilus influenzae)	MIC (Enterococcus faecium)	MIC (Staphylococcus aureus [3])	MIC (Escherichia coli [4])	MIC (Streptococcus pneumoniae [5])	MIC (Moraxella catarrhalis)
Cc1[nH]c(C(=O)NC2CCN(c3cc(C(=O)O)cc(Cl)n3)CC2)c(Cl)c1Cl	2 µg/mL (≈ 4.63 µM)	4 µg/mL (≈ 9.27 µM)	> 64 µg/mL	10 nM	1 µg/mL (≈ 2.32 µM)	2 µg/mL (≈ 4.63 µM)	0.25 µg/mL (≈ 0.579 µM)	0.5 µg/mL (≈ 1.16 µM)	0.13 µg/mL (≈ 0.301 µM)	–	–	–	–	–	–	–	–	–	–
Cc1[nH]c(C(=O)N[C@@H]2CCN(c3ncc(C(=O)O)s3)C[C@@H]2F)c(Cl)c1Cl	2 µg/mL (≈ 4.75 µM)	0.25 µg/mL (≈ 0.593 µM)	> 64 µg/mL	–	0.25 µg/mL (≈ 0.593 µM)	2 µg/mL (≈ 4.75 µM)	0.06 µg/mL (≈ 0.142 µM)	0.06 µg/mL (≈ 0.142 µM)	0.06 µg/mL (≈ 0.142 µM)	Dose-dependent effect	54 mg/kg	80 mg/kg	–	–	–	–	–	–	–
Cc1[nH]c(C(=O)NC2CCN(C3CN[C@H](C(=O)O)C3)CC2)c(Cl)c1Cl (stereo not given in full)	> 64 µg/mL	> 64 µg/mL	> 64 µg/mL	129000 nM	> 64 µg/mL	> 64 µg/mL	> 64 µg/mL	> 64 µg/mL	> 64 µg/mL	–	–	–	–	–	–	–	–	–	–
Cc1[nH]c(C(=O)NC2CCN(c3nnco3)CC2)c(Cl)c1Cl	32 µg/mL (≈ 93 µM)	64 µg/mL (≈ 186 µM)	> 64 µg/mL	230 nM	32 µg/mL (≈ 93 µM)	32 µg/mL (≈ 93 µM)	4 µg/mL (≈ 11.6 µM)	4 µg/mL (≈ 11.6 µM)	4 µg/mL (≈ 11.6 µM)	–	–	–	–	–	–	–	–	–	–
Cc1[nH]c(C(=O)N[C@H]2CCN(c3ncc(C(=O)O)s3)C[C@H]2F)c(Cl)c1Cl (racemic)	–	–	> 64 µg/mL	< 10 nM	–	–	–	–	–	–	–	–	4 µg/mL (≈ 9.49 µM)	0.5 µg/mL (≈ 1.19 µM)	0.5 µg/mL (≈ 1.19 µM)	2 µg/mL (≈ 4.75 µM)	0.13 µg/mL (≈ 0.309 µM)	0.13 µg/mL (≈ 0.309 µM)	<0.06 µg/mL
Cc1ccc(C(=O)NC2CCN(c3cc(C(N)=O)cc(Cl)n3)CC2)[nH]1	> 64 µg/mL	> 64 µg/mL	> 64 µg/mL	6900 nM	> 64 µg/mL	> 64 µg/mL	> 64 µg/mL	> 64 µg/mL	> 64 µg/mL	–	–	–	–	–	–	–	–	–	–
CONC(=O)c1cnc(N2CCC(NC(=O)c3[nH]c(C)c(Cl)c3Cl)CC2)s1	8 µg/mL (≈ 18.5 µM)	16 µg/mL (≈ 37 µM)	> 64 µg/mL	50 nM	8 µg/mL (≈ 18.5 µM)	8 µg/mL (≈ 18.5 µM)	0.25 µg/mL (≈ 0.578 µM)	1 µg/mL (≈ 2.31 µM)	1 µg/mL (≈ 2.31 µM)	–	–	–	–	–	–	–	–	–	–
Cc1[nH]c(C(=O)N[C@H]2CCN(c3ncc(C(=O)O)s3)C[C@H]2F)c(Cl)c1Cl	–	–	–	35 nM	–	–	–	–	–	–	–	–	32 µg/mL (≈ 76 µM)	4 µg/mL (≈ 9.49 µM)	4 µg/mL (≈ 9.49 µM)	16 µg/mL (≈ 38 µM)	0.5 µg/mL (≈ 1.19 µM)	2 µg/mL (≈ 4.75 µM)	1 µg/mL (≈ 2.37 µM)
Cc1[nH]c(C(=O)NC2CCN(c3nc(C(=O)O)cs3)CC2)c(Cl)c1Cl	8 µg/mL (≈ 19.8 µM)	2 µg/mL (≈ 4.96 µM)	> 64 µg/mL	20 nM	4 µg/mL (≈ 9.92 µM)	8 µg/mL (≈ 19.8 µM)	0.25 µg/mL (≈ 0.62 µM)	0.5 µg/mL (≈ 1.24 µM)	0.5 µg/mL (≈ 1.24 µM)	–	–	–	–	–	–	–	–	–	–
Cc1[nH]c(C(=O)NC2CCN(c3cc(C(N)=O)cc(Cl)n3)CC2)cc1C#N	> 64 µg/mL	> 64 µg/mL	–	150 nM	–	–	–	4 µg/mL (≈ 10.3 µM)	–	–	–	–	–	–	–	–	–	–	–
Cc1[nH]c(C(=O)NC2CCN(c3cc(C(N)=O)cc(Cl)n3)CC2)c(Cl)c1Cl	4 µg/mL (≈ 9.29 µM)	> 64 µg/mL	> 64 µg/mL	30 nM	4 µg/mL (≈ 9.29 µM)	4 µg/mL (≈ 9.29 µM)	2 µg/mL (≈ 4.64 µM)	1 µg/mL (≈ 2.32 µM)	2 µg/mL (≈ 4.64 µM)	–	–	–	–	–	–	–	–	–	–
Cc1[nH]c(C(=O)N[C@@H]2CCN(c3ncc(C(=O)O)s3)C[C@H]2F)c(Cl)c1Cl (racemic)	> 64 µg/mL	64 µg/mL (≈ 152 µM)	> 64 µg/mL	110 nM	32 µg/mL (≈ 76 µM)	> 64 µg/mL	4 µg/mL (≈ 9.49 µM)	8 µg/mL (≈ 19 µM)	16 µg/mL (≈ 38 µM)	–	–	–	–	–	–	–	–	–	–
Cc1[nH]c(C(=O)NC2CCN(c3ncc(C(=O)O)s3)CC2)c(Cl)c1Cl	8 µg/mL (≈ 19.8 µM)	2 µg/mL (≈ 4.96 µM)	> 64 µg/mL	20 nM	2 µg/mL (≈ 4.96 µM)	8 µg/mL (≈ 19.8 µM)	0.25 µg/mL (≈ 0.62 µM)	0.5 µg/mL (≈ 1.24 µM)	0.5 µg/mL (≈ 1.24 µM)	–	–	–	–	–	–	–	–	–	–
Cc1[nH]c(C(=O)NC2CCN(c3cc(C(N)=O)cc(Cl)n3)CC2)cc1Cl	32 µg/mL (≈ 80.8 µM)	> 64 µg/mL	> 64 µg/mL	110 nM	> 32 µg/mL	> 32 µg/mL	8 µg/mL (≈ 20.2 µM)	4 µg/mL (≈ 10.1 µM)	–	–	–	–	–	–	–	–	–	–	–
Cc1[nH]c(C(=O)NC2CCN(c3cc(C(N)=O)cc(Cl)n3)CC2)cc1Br	32 µg/mL (≈ 72.6 µM)	64 µg/mL (≈ 145 µM)	> 64 µg/mL	100 nM	> 64 µg/mL	32 µg/mL (≈ 72.6 µM)	4 µg/mL (≈ 9.08 µM)	4 µg/mL (≈ 9.08 µM)	8 µg/mL (≈ 18.2 µM)	–	–	–	–	–	–	–	–	–	–
